Results pooled from the literature.

O=C(O)C1CCN(c2ncc(-c3ccc4c(c3)OCCCO4)s2)CC1
concentration (male Swiss mouse, plasma; oral, 30 mg/kg, 24 h, single dose): 1570 ng/mL

CC(C)CN(C[C@@H](O)[C@H](Cc1ccccc1)NC(=O)O[C@H]1CO[C@H]2OCC[C@H]21)S(=O)(=O)c1ccc(N)cc1
concentration (BALB/c mouse, plasma; intravenous, 2.5 mg/kg, 6 h): 4.19 ng/mL

c1cnc2ccc(Nc3nc(NC4CC4)c4nc[nH]c4n3)cc2c1
MRT(0-t) (human, plasma; oral, 50 mg/m², patients): 6.4 h

CC(C)(C)c1ccc(O)c(CN(Cc2cc(C(C)(C)C)ccc2O)C2CCC(NC(N)=O)CC2)c1 (stereo not shown)
half-life (male C57BL/6 mouse, brain; intraperitoneal, 25 mg/kg, single dose): 10.1 h

CC(C)(Nc1nc(-c2ccccn2)nc2ccccc12)c1ccccn1
concentration (female BALB/c mouse, plasma; intravenous, 1 mg/kg, 4.98 min): 1460 ng/mL

CS(=O)(=O)CCC#N
MRT (human, plasma; oral, 300 mg, single dose, fasted): 30.5 h

CC(C)(O)c1ccccc1-c1ccc2[nH]c(/C=C/c3ccc(C(F)(F)F)cc3)nc2c1
MRT (male human, plasma; oral, 5 mg, single dose, fasted, healthy volunteers): 43.6 h

c1ccc(-c2nc(N3CCC(c4ccccn4)C3)c3ccccc3n2)nc1 (stereo not shown)
concentration (female BALB/c mouse, plasma; oral, 50 mg/kg, 1 h): 2940 ng/mL

CC(C)Oc1cccc(-c2cnc(N3CCC(C(N)=O)CC3)s2)c1
concentration (male Swiss mouse, brain; oral, 30 mg/kg, 1 h, single dose): 207 ng/g

O=c1nc(N2CCN(CC3CCCCC3)CC2)sc2c([N+](=O)[O-])cc(C(F)(F)F)cc12
concentration (CD-1 mouse, plasma; oral, 100 mg/kg, 8 h): 336 ng/mL
